Tests used:
[1] = format: in vivo, rat; details: oral 100 mg/kg
Procedure, shortened: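 In Sprague Dawley rats given 100 mg/kg [14C]-labelled compound (100 μCi/kg) orally in 0.2% HPMC, heparinized blood was taken by cardiac puncture at 2–168 h. Plasma was precipitated with MeOH/ACN (50:50), dried under N2 and reconstituted. Urine (0–6, 6–24 h) and feces (0–12, 12–24, 24–48 h) were pooled and stored at −80°C. Analysis used accurate-mass LC-MS with offline radiodetection.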

UGT 1A3 = biological target: T1, UGT 1A3 (Homo sapiens, UniProt P35503); assay: Glucuronidation of opicapone by recombinant UGT1A3; format: in vitro ADME; details: 20 μM opicapone
T1 sequence (P35503 29-534): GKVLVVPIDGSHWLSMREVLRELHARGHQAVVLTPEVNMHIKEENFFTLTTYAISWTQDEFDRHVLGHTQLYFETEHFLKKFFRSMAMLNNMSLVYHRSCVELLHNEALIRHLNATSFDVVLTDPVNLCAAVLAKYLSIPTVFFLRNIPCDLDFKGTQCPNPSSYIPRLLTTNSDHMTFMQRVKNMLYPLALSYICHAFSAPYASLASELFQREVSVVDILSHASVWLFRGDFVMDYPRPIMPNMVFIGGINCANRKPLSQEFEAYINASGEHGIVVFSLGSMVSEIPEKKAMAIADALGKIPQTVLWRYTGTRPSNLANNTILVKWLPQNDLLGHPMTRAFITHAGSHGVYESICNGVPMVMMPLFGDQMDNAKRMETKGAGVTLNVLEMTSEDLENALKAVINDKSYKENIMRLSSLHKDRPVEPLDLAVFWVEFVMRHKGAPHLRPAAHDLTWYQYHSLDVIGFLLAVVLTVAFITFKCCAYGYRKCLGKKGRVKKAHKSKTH

UGT 1A1 = biological target: T2, UGT 1A1 (Homo sapiens, UniProt P22309); assay: Glucuronidation of opicapone by recombinant UGT1A1; format: in vitro ADME; details: 20 μM opicapone
T2 sequence (P22309 26-533): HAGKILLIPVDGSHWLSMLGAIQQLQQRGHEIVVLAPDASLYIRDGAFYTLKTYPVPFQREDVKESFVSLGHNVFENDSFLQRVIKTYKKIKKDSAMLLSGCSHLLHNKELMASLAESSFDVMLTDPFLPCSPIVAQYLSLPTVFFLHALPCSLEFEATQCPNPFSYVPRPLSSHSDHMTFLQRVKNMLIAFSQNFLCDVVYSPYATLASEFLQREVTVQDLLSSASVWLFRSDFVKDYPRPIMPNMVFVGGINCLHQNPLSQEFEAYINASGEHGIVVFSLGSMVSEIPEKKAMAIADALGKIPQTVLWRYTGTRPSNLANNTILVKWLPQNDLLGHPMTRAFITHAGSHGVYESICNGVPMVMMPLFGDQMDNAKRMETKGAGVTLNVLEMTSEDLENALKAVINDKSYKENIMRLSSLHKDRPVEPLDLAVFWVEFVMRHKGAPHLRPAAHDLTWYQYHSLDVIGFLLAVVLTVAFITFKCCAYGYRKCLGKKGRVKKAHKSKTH

UGT1A4 = biological target: T3, UGT1A4 (Homo sapiens, UniProt P22310); assay: Glucuronidation of opicapone by recombinant UGT1A4; format: in vitro ADME; details: 20 μM opicapone; incubation period of 60 min
T3 sequence (P22310 29-534): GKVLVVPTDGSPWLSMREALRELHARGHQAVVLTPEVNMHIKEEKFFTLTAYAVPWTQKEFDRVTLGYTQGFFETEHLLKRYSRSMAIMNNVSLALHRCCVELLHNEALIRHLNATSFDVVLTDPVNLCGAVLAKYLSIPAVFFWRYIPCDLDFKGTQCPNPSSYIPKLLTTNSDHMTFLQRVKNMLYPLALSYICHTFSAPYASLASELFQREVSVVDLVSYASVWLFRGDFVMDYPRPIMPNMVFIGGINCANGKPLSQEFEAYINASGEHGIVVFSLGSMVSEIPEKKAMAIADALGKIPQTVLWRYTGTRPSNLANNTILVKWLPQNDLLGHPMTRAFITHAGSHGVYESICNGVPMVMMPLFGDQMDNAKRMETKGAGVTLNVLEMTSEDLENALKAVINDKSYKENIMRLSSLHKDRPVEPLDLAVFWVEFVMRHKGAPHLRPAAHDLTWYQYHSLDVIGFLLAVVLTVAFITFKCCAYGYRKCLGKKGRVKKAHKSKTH

UGT 2B4 = biological target: T4, UGT 2B4 (Homo sapiens, UniProt P06133); assay: Glucuronidation of opicapone by recombinant UGT2B4; format: in vitro ADME; details: 20 μM opicapone; incubation period of 60 min
T4 sequence (P06133 24-528): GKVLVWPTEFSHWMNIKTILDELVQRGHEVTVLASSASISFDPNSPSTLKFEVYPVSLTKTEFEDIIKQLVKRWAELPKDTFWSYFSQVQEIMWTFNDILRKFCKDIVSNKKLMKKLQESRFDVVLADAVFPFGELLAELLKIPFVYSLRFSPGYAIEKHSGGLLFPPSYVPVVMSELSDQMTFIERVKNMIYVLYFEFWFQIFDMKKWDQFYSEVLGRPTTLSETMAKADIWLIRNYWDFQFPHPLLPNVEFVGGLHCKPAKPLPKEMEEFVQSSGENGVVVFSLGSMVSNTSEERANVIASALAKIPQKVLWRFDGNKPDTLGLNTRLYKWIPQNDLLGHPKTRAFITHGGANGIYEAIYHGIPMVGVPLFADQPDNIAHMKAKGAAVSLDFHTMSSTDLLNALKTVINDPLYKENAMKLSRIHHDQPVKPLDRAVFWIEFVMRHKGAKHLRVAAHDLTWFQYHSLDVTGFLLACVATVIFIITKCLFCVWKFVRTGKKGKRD

Plasma, % of total AUC0–168 h of drug-related radioactivity ([1]; ND = not detected): 15.1%
Time of peak of unchanged opicapone in plasma ([1]; earliest time point analyzed): 2 h
Feces, % of administered dose ([1]; feces pools 0–48 h, ND = not detected): 6.25%
Urine, % of administered dose ([1]; urine pools 0–24 h, ND = not detected, 100 mg/kg): 0.1%
Formation of BIA 9-1106 (screening) (UGT 1A3): little amounts
Formation of BIA 9-1106 (screening) (UGT 1A1): little amounts
Metabolite formation (screening) (UGT1A4): No metabolite formation was detected
Metabolite formation (screening) (UGT 2B4): No metabolite formation was detected
SMILES: Cc1c(Cl)c(C)[n+]([O-])c(Cl)c1-c1noc(-c2cc(O)c(O)c([N+](=O)[O-])c2)n1 [opicapone, 2,5‐dichloro‐3‐(5‐(3,4‐dihydroxy‐5‐nitrophenyl)‐1,2,4‐oxadiazol‐3‐yl)‐4,6‐dimethylpyridine 1‐oxide]
